According to ChEMBL document CHEMBL4513216, “Probing the Open Global Health Chemical Diversity Library for Multistage-Active Starting Points for Next-Generation Antimalarials” (ACS Infect Dis, 2020):

Assay: Toxicity liver stage against HepG2, at 10uM
Type: cell-based
Design: test concentration 10 uM, cell line HepG2-A16-CD81EGFP
Conditions: human, HepG2-A16-CD81EGFP cells; read-out: INHIBITION
Summary of the method: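 Uninfected HepG2-A16-CD81EGFP cells, 3 × 10^3 per well, 1536-well, plated on prespotted compound at 10 μM final, parasite-free screening media added to match infected plates; puromycin 10 μM positive, DMSO 0.5% negative; run in parallel with 48 h PbLuc assay at 37 °C, 5% CO2; viability by CellTiter-Glo luminescence, normalized to controls.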

SMILES	cytotoxicity at 10 µM
Cc1n[nH]c2c1C(c1ccncc1)SCC(=O)N2 (centres undefined)	4.96%
O=C(N1CCCC1)N1CCC2(CC1)C(=O)N(CC1CC1)c1ccccc12	7.15%
COc1cc(N2CC[C@@H](OC)[C@@H]2Cc2cnn(C)c2)ncn1	-0.155%
CS(=O)(=O)NC[C@H]1OC[C@@H]2CCN(C(=O)c3cccnc3)C[C@@H]21	5.31%
COCC(=O)N1C[C@H]2CC[C@@]3(N=C(c4ccccc4)NC3=O)[C@H]2C1	3.83%
CCOCC1CN(C(=O)c2cccs2)Cc2nn(C)cc21 (centres undefined)	-1.63%
Cn1cc(N2CCC3(CCN(C(=O)c4cccn4C)C3)C2=O)cn1 (centres undefined)	2.93%
CCCNC(=O)c1sccc1N(C)S(=O)(=O)c1ccc(Cl)cc1	9.22%
Cc1csc(CN2CC[C@H]3C[C@H](c4nnc(C)[nH]4)O[C@@H]3C2)n1	-19.6%
Cc1nn(CC(F)F)c2c1c(C(F)F)cc(=O)n2CC(=O)O	2.84%
CCCNC(=O)C(C)n1cc(Br)cn1 (centres undefined)	-19.7%
COCCC(=O)NCCc1nc2cc(-c3ccc(OC)cc3)ncn2n1	10.5%
COC(=O)c1ccc(-c2cc(C(F)(F)F)cc(N(C)C)n2)cc1	-0.409%
CC(O)c1cn(Cc2ccc(F)cc2)nn1 (centres undefined)	4.78%
Cn1cc(C2CCCN2C(=O)c2cnc(-c3ccco3)s2)cn1 (centres undefined)	3.88%
CC1c2ccc(F)cc2CCN1C(=O)c1[nH]c(=O)[nH]c(=O)c1N (centres undefined)	-5.22%
CNC(=O)c1cccc(Nc2cnn(C)c2)c1	6.77%
CC(NC(=O)CN(C)C(C)C)c1ccc(Oc2cccnc2)c(F)c1 (centres undefined)	2%
Cc1[nH]n(-c2ccccc2)c2nnc(N)c1-2	12.4%
CCN(Cc1cnn(C)c1)S(=O)(=O)c1ccc(NC(=O)C(C)(C)C)cc1	0.165%
Cc1cccc(CC(=O)NS(=O)(=O)c2ccc(F)c(F)c2)c1	-5.23%
CCNC(=O)Cc1ccc(NC(=O)NC(CC)CC)cc1	-6.93%
Cc1csc(CNC(=O)NCC(O)c2ccc(F)cc2F)n1 (centres undefined)	-10.8%
CCCc1nc(C)c(C(=O)NC2CCN(c3ncccn3)CC2)s1	16.7%
Cc1ncc(CN(C)C(=O)Nc2cccc(N3CCNC3=O)c2)s1	9.97%
OCC(O)CSCc1cn(-c2ccc(F)c(Cl)c2)nn1 (centres undefined)	9.51%
O=C(CN1CCN(CCO)CC1)NC(C1CC1)C1CC1	-6.56%

SMILES	cytotoxicity at 10 µM
Cc1nc(CC(=O)N2CCN(C(C)c3ccccc3F)CC2)cs1 (centres undefined)	2.58%
O=C(NCC1(N2CCOCC2)CCSC1)Nc1ccc(F)cc1 (centres undefined)	-10.2%
COCc1noc(C2(c3ccc(Br)cc3)CCOCC2)n1	-9.61%
c1cncc(COCC2C[C@@H]3OCCN(Cc4cccnc4)[C@H]3C2)c1 (some centres undefined)	12.2%
O=C1COC2(CCN(C(=O)[C@H]3CCCO3)CC2)CN1Cc1ccccn1	-0.524%
O=C(O)C1(Cc2ccccc2F)CCCN(c2ncnc3[nH]ccc23)C1 (centres undefined)	-0.44%
Fc1ccc(N2CCCN(Cc3ccc(-c4cc[nH]n4)o3)CC2)cc1	0.898%
CC(C)Cc1noc(CN(C)c2cc(C(C)C)nc3ccnn23)n1	-7.55%
Cc1noc2ncnc(NC(CC(C)(C)C)c3cccnc3)c12 (centres undefined)	1.41%
Cc1cc(CN2CCC(C3CCN(CC(C)C)CC3)C2)[nH]n1 (centres undefined)	-8.71%
CC(C)N1CCC(C(=O)N(C)CC(=O)c2ccc(O)cc2)CC1	-4.33%
CNC(=O)[C@@H]1C[C@H](N)CN1S(=O)(=O)c1cc(Cl)c(Cl)s1	1.27%
COc1ccccc1CN1C(=O)O[C@@H]2CN(c3nc(C)cc(C)n3)C[C@@H]21	0.819%
Cc1ccc([C@@H]2CN(S(=O)(=O)N3CCC(C)CC3)C[C@H]2N(C)C)cc1	-3.59%
N#Cc1c2n(c3c(=O)[nH]cnc13)CCCCC2	5.5%
CNC(=O)[C@@H]1C[C@@H](NC(=O)Cc2cccs2)CN1C1CCOCC1	2.7%
CCN1CCCC(C)(C(=O)NCCc2n[nH]c(=O)[nH]2)C1 (centres undefined)	-1.76%
Cn1ncc2c(N3CCCC(C)(O)C3)nc(-c3cccnc3)nc21 (centres undefined)	9.98%
c1cnc2ccc(C[C@@H]3CC[C@H](CN4CCCOCC4)O3)cc2c1	-1.6%
c1cc(-c2n[nH]c(CNc3nnc(C4CC4)o3)n2)ccn1	-2.59%
CN1C(=O)CC(C(=O)O)C12CCN(Cc1ccc(Cl)c(F)c1)CC2 (centres undefined)	2.91%
Cc1cc2c(c(-c3cnccn3)c1)OC(CN)C2 (centres undefined)	-5.13%
CC(C)n1ccnc1C1CCN(Cc2ccc(Cl)c(F)c2)CC1	-3.59%
CCC(=O)N1CCc2[nH]cnc2C12CCN(C(=O)CCS(C)(=O)=O)CC2	-14.4%
Cn1cccc1-c1cc(C(=O)N2CCCC2c2cccnc2)[nH]n1 (centres undefined)	-9.32%
Fc1cccnc1CN1CCCCC1c1ccn2ccnc2n1 (centres undefined)	0.505%
Cc1cnc(CN2CCN(c3ccc4nncn4n3)C(C)C2)cn1 (centres undefined)	-2.21%

SMILES	cytotoxicity at 10 µM
Cc1cccc(CN(Cc2nc3c(cnn3C)c(=O)[nH]2)C2CC2)c1	0.914%
CC(C)c1nn(C)c(N2CCOCC2)c1CNC(C)c1ccccn1 (centres undefined)	-6.56%
O=C(NCCN1CCOCC1)c1scnc1Cl	-2.09%
Cc1ccc(OCCN(C)Cc2nc3c(cnn3C)c(=O)[nH]2)cc1	-3.44%
Cc1nn(C)c(C)c1CC(=O)N1CCCC(n2ccnc2C)C1 (centres undefined)	-5.36%
CNc1nc(CNC(=O)Nc2cccc(OC)c2)cs1	-3.28%
CC(C)C(C(=O)N1CCCN(c2nccs2)CC1)n1cncn1 (centres undefined)	-4.98%
O=C(C1CCCCC1)N1CCN(Cc2nc(-c3ccco3)no2)CC1	-1.01%
CCNc1cc2c(nn1)CCN(C(=O)c1nccnc1N)C2	-16.4%
CCc1nc(C2CCCN2CC(=O)N2CCc3ccccc32)no1 (centres undefined)	-11.2%
Cc1cc(C)n(C2CCCN(C(=O)c3cccc4c3OCO4)C2)n1 (centres undefined)	-3.88%
Cc1nc(C2CCCN(C(=O)COCc3ccccc3Cl)C2)no1 (centres undefined)	5.8%
CN(C)[C@@H]1CN(Cc2cccnc2)C[C@H]1c1cn(C)c2ccccc12	1.44%
O=C(NC[C@H]1OC[C@@H]2CCN(Cc3ccco3)C[C@@H]21)c1ccsc1	-18.3%
O=C1CC2(CCCCN2C(=O)c2ccncc2)CN1CC1CC1 (centres undefined)	2.17%
CO[C@@H]1CC[C@H]2[C@H]1OCCN2CC1CC1	11.4%
CN(Cc1ccco1)[C@@H]1CN(Cc2ccncc2)C[C@@H]2CCCO[C@@H]21	0.361%
O=C(c1cscn1)N1CCc2ncnc(-c3cccnc3)c2CC1	-1.6%
CN(C)C(=O)COCc1cncc2c1CCN(Cc1cnn(C)c1)C2	-3.48%
COCCN1CCC2(CC1)CC(COC)N(c1ncccn1)C2 (centres undefined)	-3.53%
Fc1ccccc1CN1C[C@@H](OCc2ccncc2)[C@H]2OCCC[C@H]21	-4.81%
c1cc(-c2ccc3nc(C4CCN(CC5CC5)CC4)nn3c2)cs1	-12.2%
Cc1ccc(CN2CCC3(CC2)C(=O)Nc2ccccc23)s1	2.88%
CN(C)CCNCCC(c1ccccc1)C1CCOC(C)(C)C1 (centres undefined)	-5.67%
CC1CCN(c2nc3cn(-c4ccc5c(c4)OCO5)c(=O)c-3c[nH]2)CC1	-14%
